Activity calls are given as the source filed them. The rule behind the calls is not given here.
What was measured:
[1] = biological target: Toll-like receptor 2 (Mus musculus) (UniProt Q9QUN7); experiment: Antagonist activity at TLR2 in mouse RAW264.7 cells assessed as PAM3CSK4-induced NO production at 150 uM measured after 24 hrs by Griess assay; type: cell-based
Procedure, shortened: (§1)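 RAW 264.7 cells in DMEM/10% FBS/pen-strep, 80,000 per well, preincubated 24 h at 37 °C, 5% CO2. Nonadherent cells removed, medium changed to plain DMEM. Cells co-treated with compound and 200 ng/mL Pam3CSK4 for 24 h. Nitrite in supernatant measured by modified Griess reagent (sulfanilic acid/phosphoric acid, then naphthylethylenediamine), read at OD560. Triplicate.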

Toll-like receptor 2 = Toll-like receptor 2 (Mus musculus, UniProt Q9QUN7); experiment: Antagonist activity at TLR2 in mouse RAW264.7 cells assessed as PAM3CSK4-induced NO production measured after 24 hrs by Griess assay; type: cell-based; procedure, shortened: as §1
Toll-like receptor 2, sequence (Q9QUN7 whole entry): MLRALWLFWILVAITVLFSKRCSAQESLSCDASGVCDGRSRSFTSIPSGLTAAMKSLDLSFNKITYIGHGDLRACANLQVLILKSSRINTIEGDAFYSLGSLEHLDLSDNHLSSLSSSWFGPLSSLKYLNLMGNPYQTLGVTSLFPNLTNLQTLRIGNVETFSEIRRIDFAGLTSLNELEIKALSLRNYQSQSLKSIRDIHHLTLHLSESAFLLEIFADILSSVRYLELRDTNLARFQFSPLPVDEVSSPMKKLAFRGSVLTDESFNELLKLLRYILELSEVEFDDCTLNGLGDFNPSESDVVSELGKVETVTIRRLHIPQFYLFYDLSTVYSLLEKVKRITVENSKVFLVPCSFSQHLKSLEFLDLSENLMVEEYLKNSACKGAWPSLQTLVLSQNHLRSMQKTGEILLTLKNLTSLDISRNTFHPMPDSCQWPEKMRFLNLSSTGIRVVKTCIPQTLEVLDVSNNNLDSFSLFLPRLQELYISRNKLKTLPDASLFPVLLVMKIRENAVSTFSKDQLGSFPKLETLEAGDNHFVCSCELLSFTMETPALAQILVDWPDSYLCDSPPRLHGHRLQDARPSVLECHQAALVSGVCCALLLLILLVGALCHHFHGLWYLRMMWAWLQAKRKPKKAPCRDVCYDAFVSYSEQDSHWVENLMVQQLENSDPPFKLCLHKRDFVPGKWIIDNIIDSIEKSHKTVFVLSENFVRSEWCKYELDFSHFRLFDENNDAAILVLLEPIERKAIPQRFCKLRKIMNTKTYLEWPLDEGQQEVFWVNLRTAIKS

[2] = biological target: Toll-like receptor 2 (Homo sapiens) (UniProt O60603); experiment: Inhibition of TLR2 in human HEK-Blue hTLR2 cells assessed as suppression of PAM3CSK4-induced SEAP signaling after 24 hrs by quanti-blue assay; type: cell-based
Toll-like receptor 2 (Homo sapiens), sequence (O60603 whole entry): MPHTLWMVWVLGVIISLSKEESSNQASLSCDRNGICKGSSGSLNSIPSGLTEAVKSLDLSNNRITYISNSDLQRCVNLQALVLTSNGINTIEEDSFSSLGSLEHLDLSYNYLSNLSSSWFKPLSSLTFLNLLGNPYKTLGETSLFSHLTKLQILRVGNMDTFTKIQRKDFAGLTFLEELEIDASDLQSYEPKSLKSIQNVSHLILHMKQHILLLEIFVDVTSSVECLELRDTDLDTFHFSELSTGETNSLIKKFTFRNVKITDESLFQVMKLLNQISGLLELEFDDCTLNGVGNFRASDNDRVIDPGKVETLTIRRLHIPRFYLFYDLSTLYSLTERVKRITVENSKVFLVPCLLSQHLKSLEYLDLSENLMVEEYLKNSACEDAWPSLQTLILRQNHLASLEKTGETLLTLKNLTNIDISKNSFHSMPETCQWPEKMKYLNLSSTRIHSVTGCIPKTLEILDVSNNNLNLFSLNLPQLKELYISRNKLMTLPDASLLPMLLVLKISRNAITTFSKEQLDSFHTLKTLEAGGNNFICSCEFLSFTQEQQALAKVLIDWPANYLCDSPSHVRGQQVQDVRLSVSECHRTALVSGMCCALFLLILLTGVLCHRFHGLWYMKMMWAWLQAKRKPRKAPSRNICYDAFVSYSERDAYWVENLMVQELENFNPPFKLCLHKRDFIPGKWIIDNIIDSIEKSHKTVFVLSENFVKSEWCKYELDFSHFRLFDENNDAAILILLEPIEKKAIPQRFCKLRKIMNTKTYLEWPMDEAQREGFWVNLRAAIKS
Procedure, shortened: (§2)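 HEK-Blue hTLR2 cells (human TLR2, CD14 and NF-κB/AP-1-driven SEAP reporter), 4×10^4 per well, grown 24 h in DMEM/10% FBS. Changed to plain DMEM with compound (0–100 µM) plus 20 ng/ml Pam3CSK4 (TLR1/2) or 20 ng/ml Pam2CSK4 (TLR2/6) for 24 h. Supernatant SEAP read with QUANTI-Blue at 37 °C, OD620 after 15–30 min. Mean ± SD of three independent experiments.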

[3] = biological target: Toll-like receptor 2 (Homo sapiens) (UniProt O60603); experiment: Inhibition of TLR2 in human PBMC cells assessed as PAM3CSK4-induced TLR1/2 heterodimerization formation by immunoprecipitation assay; type: cell-based
Procedure, shortened: (§3)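 Human PBMC, 10^6 cells/mL, given vehicle, Pam3CSK4 (50 ng/mL) or Pam2CSK4 (50 ng/mL) with compound for 24 h. Lysates incubated with anti-TLR2 overnight at 4 °C, then protein A agarose for 4 h. Beads washed three times and boiled in SDS buffer. Immunoprecipitates blotted for TLR1, TLR2, TLR6 and MyD88.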

[4] = biological target: Toll-like receptor 3 (Homo sapiens) (UniProt O15455); experiment: Inhibition of Poly:IC-induced TLR3 activation in human HEK-Blue hTLR3 cells; type: cell-based
Toll-like receptor 3 (Homo sapiens), sequence (O15455 whole entry): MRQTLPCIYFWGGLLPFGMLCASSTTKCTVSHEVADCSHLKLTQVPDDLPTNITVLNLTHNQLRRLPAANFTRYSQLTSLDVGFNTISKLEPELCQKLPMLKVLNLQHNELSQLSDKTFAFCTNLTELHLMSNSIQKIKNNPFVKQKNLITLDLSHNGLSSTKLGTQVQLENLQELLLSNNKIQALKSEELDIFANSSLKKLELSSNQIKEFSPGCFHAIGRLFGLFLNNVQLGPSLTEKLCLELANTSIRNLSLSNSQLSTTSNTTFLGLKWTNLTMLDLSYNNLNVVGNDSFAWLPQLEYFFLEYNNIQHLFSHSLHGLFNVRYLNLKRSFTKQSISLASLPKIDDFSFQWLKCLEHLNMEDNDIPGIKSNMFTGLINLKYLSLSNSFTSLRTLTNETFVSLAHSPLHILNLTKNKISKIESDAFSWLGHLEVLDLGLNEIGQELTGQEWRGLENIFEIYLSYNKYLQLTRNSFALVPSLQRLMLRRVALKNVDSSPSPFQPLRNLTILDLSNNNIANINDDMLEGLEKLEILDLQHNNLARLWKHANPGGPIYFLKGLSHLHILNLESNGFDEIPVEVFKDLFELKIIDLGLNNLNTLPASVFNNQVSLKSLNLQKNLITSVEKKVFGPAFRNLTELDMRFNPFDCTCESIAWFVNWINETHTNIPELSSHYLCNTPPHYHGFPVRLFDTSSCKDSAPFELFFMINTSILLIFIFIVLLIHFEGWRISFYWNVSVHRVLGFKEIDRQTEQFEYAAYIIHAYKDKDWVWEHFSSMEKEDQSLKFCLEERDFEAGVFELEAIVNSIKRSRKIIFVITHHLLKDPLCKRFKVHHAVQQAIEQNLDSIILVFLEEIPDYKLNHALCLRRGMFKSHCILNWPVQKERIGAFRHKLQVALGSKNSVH
Procedure, shortened: (§4)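 HEK-Blue hTLR4 or hTLR3 reporter cells, 4×10^4 per well, grown 24 h, then switched to plain DMEM with compound (0–50 µM). Stimulant was 20 ng/ml LPS for hTLR4 and 20 µg/ml Poly:IC for hTLR3, for 24 h. Supernatant SEAP measured by QUANTI-Blue at OD620. Vehicle as negative control. Three independent experiments.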

[5] = biological target: Toll-like receptor 2 (Homo sapiens) (UniProt O60603); experiment: Inhibition of TLR2 in human PBMC cells assessed as PAM3CSK4-induced TLR2/Myd88 heterodimerization formation by immunoprecipitation assay; type: cell-based; procedure, shortened: as §3
[6] = biological target: Toll-like receptor 2 (Homo sapiens) (UniProt O60603); experiment: Inhibition of TLR2 in human PBMC cells assessed as PAM2CSK4-induced TLR2/6 heterodimerization formation by immunoprecipitation assay; type: cell-based; procedure, shortened: as §3
[7] = biological target: Toll-like receptor 2 (Mus musculus) (UniProt Q9QUN7); experiment: Inhibition of TLR2 in mouse RAW264.7 cells assessed as decrease in PAM3CSK4 induced TNF-alpha expression at 25 uM measured after 24 hrs by ELISA relative to control; type: cell-based
Procedure, shortened: (§5)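 RAW 264.7 cells or human PBMC, 1×10^6 per well in DMEM/10% FBS/pen-strep, treated with compound plus 50 ng/ml Pam3CSK4 for 24 h at 37 °C. Supernatants frozen at −80 °C. TNF-α measured by sandwich ELISA against recombinant standards, triplicate samples. Mean ± SD, three independent experiments.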

RAW264.7 = experiment: Cytotoxicity against mouse RAW264.7 cells assessed as effect on cell viability at 6.25 to 100 uM cotreated with PAM3CSK4 measured after 24 hrs by MTT assay; type: cell-based; details: raw264.7, 24 h
Procedure, shortened: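 RAW 264.7 cells, 80,000 per well, grown 24 h in DMEM/10% FBS/pen-strep. Medium then switched to plain DMEM containing compound plus Pam3CSK4 (final 200 ng/ml) for 24 h. MTT (5 mg/ml stock in PBS) added for 4 h, formazan dissolved in DMSO, absorbance read at 450 nm.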

[8] = biological target: Toll-like receptor 2 (Homo sapiens) (UniProt O60603); experiment: Inhibition of TLR2 in human PBMC cells assessed as decrease in PAM3CSK4 induced TNF-alpha expression at 12.5 uM measured after 24 hrs by ELISA relative to control; type: cell-based; procedure, shortened: as §5
[9] = biological target: Toll-like receptor 2 (Homo sapiens) (UniProt O60603); experiment: Inhibition of TLR2 in human HEK-Blue hTLR2 cells assessed as suppression of PAM3CSK4-induced SEAP signaling at 25 uM after 24 hrs by quanti-blue assay relative to control; type: cell-based; procedure, shortened: as §2
TLR2/TLR6 (Homo sapiens) = TLR2/TLR6 (Homo sapiens) (UniProt O60603+Q9Y2C9); experiment: Inhibition of PAM2CSK4-induced TLR2/6 activation in human HEK-Blue hTLR2 cells; type: cell-based; procedure, shortened: as §2
[10] = biological target: Toll-like receptor 4 (Homo sapiens) (UniProt O00206); experiment: Inhibition of LPS-induced TLR4 activation in human HEK-Blue hTLR4 cells; type: cell-based; procedure, shortened: as §4
Toll-like receptor 4 (Homo sapiens), sequence (O00206 whole entry): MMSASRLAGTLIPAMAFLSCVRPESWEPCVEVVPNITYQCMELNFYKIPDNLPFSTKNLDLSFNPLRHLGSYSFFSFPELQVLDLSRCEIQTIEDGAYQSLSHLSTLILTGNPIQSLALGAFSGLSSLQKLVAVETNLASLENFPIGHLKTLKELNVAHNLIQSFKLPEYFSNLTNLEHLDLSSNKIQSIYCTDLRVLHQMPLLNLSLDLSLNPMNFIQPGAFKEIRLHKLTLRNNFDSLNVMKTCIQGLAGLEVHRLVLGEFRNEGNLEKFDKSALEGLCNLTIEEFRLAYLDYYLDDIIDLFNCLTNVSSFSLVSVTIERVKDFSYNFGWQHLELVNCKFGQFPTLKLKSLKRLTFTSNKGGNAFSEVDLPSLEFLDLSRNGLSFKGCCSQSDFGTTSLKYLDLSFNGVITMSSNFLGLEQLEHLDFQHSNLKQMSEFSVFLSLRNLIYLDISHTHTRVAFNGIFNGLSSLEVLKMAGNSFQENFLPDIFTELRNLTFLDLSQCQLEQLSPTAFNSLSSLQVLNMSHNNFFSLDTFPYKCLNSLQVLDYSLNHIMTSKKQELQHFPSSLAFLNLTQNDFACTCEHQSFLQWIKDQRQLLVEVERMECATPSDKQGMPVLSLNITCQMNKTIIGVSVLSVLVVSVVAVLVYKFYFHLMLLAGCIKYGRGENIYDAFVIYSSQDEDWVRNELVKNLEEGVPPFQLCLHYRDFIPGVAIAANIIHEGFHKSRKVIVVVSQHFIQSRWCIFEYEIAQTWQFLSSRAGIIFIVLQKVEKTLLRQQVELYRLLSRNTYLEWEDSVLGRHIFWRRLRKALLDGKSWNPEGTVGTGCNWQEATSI

[11] = biological target: Toll-like receptor 2 (Homo sapiens) (UniProt O60603); experiment: Inhibition of TLR2 in human THP1 assessed as decrease in PAM3CSK4 induced TNF-alpha expression measured after 4 hrs by ELISA
[12] = Inhibition of PAM3CSK4-induced TLR2 expression in human HEK-Blue Htlr2 cells at 12.5 uM by Western blot analysis relative to control; type: functional; details: HEK-Blue hTLR2, read-out: INH
Procedure, shortened: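 HEK-Blue hTLR2 cells, 1.5×10^6 per well, grown 24 h, then in plain DMEM with compound and 50 ng/mL Pam3CSK4 for 24 h. Lysed in RIPA/PMSF. Equal lysate amounts run on SDS-PAGE and transferred to nitrocellulose. Blocked in 5% milk, probed overnight at 4 °C with anti-TLR2, then HRP secondary.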

[13] = biological target: Toll-like receptor 1/2 (Homo sapiens) (UniProt O60603+Q15399); experiment: Inhibition of PAM3CSK4-induced TLR1/2 activation in human HEK-Blue hTLR2 cells; type: cell-based; procedure, shortened: as §2
[14] = biological target: Toll-like receptor 2 (Mus musculus) (UniProt Q9QUN7); experiment: Inhibition of TLR2 in mouse RAW264.7 cells assessed as decrease in PAM3CSK4 induced TNF-alpha expression measured after 24 hrs by ELISA; type: cell-based; procedure, shortened: as §5
[15] = biological target: Toll-like receptor 2 (Homo sapiens) (UniProt O60603); experiment: Inhibition of TLR2 in human PBMC cells assessed as PAM2CSK4-induced TLR2/Myd88 heterodimerization formation by immunoprecipitation assay; type: cell-based; procedure, shortened: as §3

Toll-like receptor 2 (Mus musculus), sequence (Q9QUN7 whole entry): as the sequence (Q9QUN7 whole entry) above

Row | Compound | IC50 (Toll-like receptor 2) [µM] | other results
1 | N[C@@H](CSCc1ccccc1)C(=O)O |  | Activity [1]: inactive
2 | COC(=O)[C@H](CSCc1ccccc1)NC(=O)c1ccc(O)cc1 | 52.1 | 
3 | C=CCCCSC[C@H](N)C(=O)O |  | Activity [1]: inactive
4 | C=CCSC[C@H](NC(=O)c1ccc(O)cc1)C(=O)OC | 40.5 | 
5 | N[C@@H](CSCc1ccc(F)cc1)C(=O)O |  | Activity [1]: inactive
6 | COC(=O)[C@H](CSCc1ccccc1)NC(=O)c1cc(O)c(O)c(O)c1 | 60.7 | 
7 | C#CCSC[C@H](NC(=O)c1ccc(O)cc1)C(=O)OC | 54.8 | 
8 | C=CCCCSC[C@H](NC(=O)c1cc(O)cc(O)c1)C(=O)OC | 57.7 | 
9 | COC(=O)[C@H](CSCc1ccccc1)NC(=O)c1cc(O)cc(O)c1 | 50.5 | 
10 | C=CCCSC[C@H](N)C(=O)O |  | Activity [1]: inactive
11 | COC(=O)[C@H](CSCc1ccc(F)cc1)NC(=O)c1cc(OC)c(OC)c(OC)c1 | 28.6 | 
12 | C=CCSC[C@H](N)C(=O)O |  | Activity [1]: inactive; inhibition [2]: inactive
13 | C#CCSC[C@H](N)C(=O)O |  | Activity [1]: inactive
14 | C=CCCSC[C@H](N)C(=O)OC | 45.5 | 
15 | C=CCCSC[C@H](NC(=O)c1cc(O)cc(O)c1)C(=O)OC | 35.8 | 
16 | COc1cc(C(=O)O)cc(OC)c1OC [3,4,5-TRIMETHOXYBENZOIC ACID] | 53.8 | 
17 | O=C(O)c1cc(O)c(O)c(O)c1 [GALLIC ACID] | 69.3 | 
18 | COC(=O)[C@H](CSCc1ccccc1)NC(=O)c1cc(OC)c(OC)c(OC)c1 | 32.6 | 
19 | C=CCSC[C@H](NC(=O)c1cc(O)cc(O)c1)C(=O)OC | 58.5 | 
20 | C=CCCSC[C@H](NC(=O)c1cc(O)c(O)c(O)c1)C(=O)OC | 57.7 | 
21 | C=CCCCSC[C@H](N)C(=O)OC | 31.3 | 

Second part, led by results:

Row | IC50 (Toll-like receptor 2) [µM] | Compound | other results
22 | 99.6 | COC(=O)[C@@H](N)CSCc1ccc(F)cc1 | 
23 | 49.3 | C=CCSC[C@H](NC(=O)c1cc(OC)c(OC)c(OC)c1)C(=O)OC | 
24 | 118 | O=C(O)c1ccc(O)cc1 [PARABEN] | 
25 | 94.4 | C#CCSC[C@H](N)C(=O)OC | 
26 | 37.3 | COC(=O)[C@H](CSCc1ccc(F)cc1)NC(=O)c1ccc(O)cc1 | 
27 | 53 | C=CCCCSC[C@H](NC(=O)c1ccc(O)cc1)C(=O)OC | 
28 | 54.4 | C=CCSC[C@H](N)C(=O)OC | 
29 | 71.5 | C#CCSC[C@H](NC(=O)c1cc(O)c(O)c(O)c1)C(=O)OC | 
30 | 50.2 | COC(=O)[C@H](CSCc1ccc(F)cc1)NC(=O)c1cc(O)c(O)c(O)c1 | 
31 | 38.3 | COC(=O)[C@H](CSCc1ccc(F)cc1)NC(=O)c1cc(O)cc(O)c1 | 
32 | 41.8 | C#CCSC[C@H](NC(=O)c1cc(O)cc(O)c1)C(=O)OC | 
33 | 117 | O=C(O)c1cc(O)cc(O)c1 [3,5-DIHYDROXYBENZOIC ACID] | 
34 | 53.2 | C#CCSC[C@H](NC(=O)c1cc(OC)c(OC)c(OC)c1)C(=O)OC | 
35 | 39.2 | C=CCCCSC[C@H](NC(=O)c1cc(O)c(O)c(O)c1)C(=O)OC | 
36 | 54.9 | C=CCCSC[C@H](NC(=O)c1ccc(O)cc1)C(=O)OC | 
37 | 117 | COC(=O)[C@@H](N)CSCc1ccccc1 | 
38 | 52.1 | C=CCSC[C@H](NC(=O)c1cc(O)c(O)c(O)c1)C(=O)OC | 
39 | 22.5 | C=CCCCSC[C@H](NC(=O)c1cc(OC)c(OC)c(OC)c1)C(=O)OC | inhibition [3]: Active; inhibition [4]: inactive; inhibition [5]: Active; inhibition [6]: Active; inhibition [7]: 50%; Activity (RAW264.7): Non-Toxic; inhibition [8]: > 95%; inhibition [9]: 50%; inhibition (TLR2/TLR6 (Homo sapiens)): Active; inhibition [10]: inactive; inhibition [11]: Active; inhibition [2]: Dose-dependent effect; inhibition at 12.5 µM [12]: > 90%; inhibition [13]: Active; inhibition [14]: Dose-dependent effect; inhibition [15]: Active
40 | 27.3 | C=CCCSC[C@H](NC(=O)c1cc(OC)c(OC)c(OC)c1)C(=O)OC | 

— ChEMBL document CHEMBL4396907, “Structure-activity relationship study and biological evaluation of SAC-Garlic acid conjugates as novel anti-inflammatory agents” (Eur J Med Chem, 2019)
